These results are taken from ChEMBL document CHEMBL5608190, “Dehydroabietylamine-substituted trifluorobenzene sulfonamide rhodamine B hybrids as anticancer agents overcoming drug resistance” (Eur J Med Chem, 2024).

The test system of one data set is A2780. Briefly: Cytotoxicity against human A2780 cells incubated for 72 hrs by SRB assay. The format is functional, cell-based. The note with it: A2780, 72 h. Put shortly:
(§1)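 Cells plated in 96-well format and left 24 h, then exposed to serial dilutions of compound for 72 h; growth read by sulforhodamine B staining. Media held 10 % fetal bovine serum and 1 % penicillin-streptomycin. IC50 taken from dose-response curves, means of 2 independent experiments.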
(The SRB assay estimates cell density from bound dye.)

A short description of data set [1]: Selectivity index, ratio of IC50 for human CCD-18Co cells to IC50 for human A2780cis cells. Put shortly:
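Selectivity index calculated as the ratio of the 72 h SRB IC50 in non-malignant CCD18Co fibroblasts to that in A2780cis.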

For a further data set, the system named is HT-29. Briefly: Cytotoxicity against human HT-29 cells incubated for 72 hrs by SRB assay. It counts as functional, cell-based. As to conditions: HT-29, 72 h; call rule not given here. Put shortly:
as §1

A further data set concerns A549. Briefly: Cytotoxicity against human A549 cells incubated for 72 hrs by SRB assay. It counts as functional, cell-based. The note with it: A549, 72 h. Put shortly:
as §1

A further data set deals with MCF7. Briefly: Cytotoxicity against human MCF7 cells incubated for 72 hrs by SRB assay. It counts as functional, cell-based. The note with it: MCF7, 72 h. In short, it runs like this: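 Cells plated in 96-well format and left 24 h, then exposed to serial dilutions of compound for 72 h; growth read by sulforhodamine B staining. Media held 10 % fetal bovine serum and 1 % penicillin-streptomycin.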

Data set [2] in a line: Cytotoxicity against human CCD-18Co cells incubated for 72 hrs by SRB assay. The format is toxicity, cell-based. In short, it runs like this:
as §1

Data set [3] is described as follows: Cytotoxicity against human A2780cis cells incubated for 72 hrs by SRB assay. The format is functional, cell-based. Put shortly: as §1
Data set [4] in a line: Drug accumulation in human HT-29 cells at 500 nM incubated for 30 mins by fluorescence based analysis. The note with it: ht-29, 0.5 h, 0.5 µM. The format is ADME, cell-based. In short, it runs like this: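 Live-cell imaging in HT29 cells seeded at 20.000 per well and grown 48 h, then switched to phenol-red-free RPMI 1640. Co-treated with compound at 500 nM, HypoxySense 680 (1:2000, CAIX probe) and Hoechst 33342 nuclear stain. Imaged after 30 min by fluorescence microscopy at Ex/Em 385/425 nm (Hoechst), 555/592 nm (compounds) and 630/681 nm (HypoxySense).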

Data set [5] is described as follows: Resistance index, ratio of IC50 for human A2780cis cells to IC50 for human A2780cis cells. It counts as functional. As to conditions: in the assay text read “to IC50 for human A2780 cells” for “to IC50 for human A2780cis cells”. In short, it runs like this: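 Resistance index calculated as the ratio of the 72 h SRB IC50 in A2780cis to that in parental A2780.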

The IC50 is the concentration that inhibits the measured activity by half. Low readings indicate greater potency in that assay, high ones weaker potency in that assay. With `CCN(CC)c1ccc2c(-c3ccccc3C(=O)N3CCN(C(=O)c4ccc(CCSc5c(F)c(F)c(S(N)(=O)=O)c(NC6CCCCCCCCCCC6)c5F)cc4)CC3)c3ccc(=[N+](CC)CC)cc-3oc2c1.[Cl-]`, the 50% inhibitory concentration (IC50) in the data set on A2780 stood at 240 nM; in the data set on HT-29 it was 320 nM; with A549 it was 590 nM; in the data set with MCF7, 260 nM; in data set [3] it was 450 nM. For the same compound, the “Ratio IC50” value in data set [1] is on record as 1.22; in data set [5], 1.87. In addition, in data set [2], the half-maximal inhibitory concentration (IC50) at 72 h was 550 nM. The Drug uptake entry in [4] is on record as “Active”.
For the compound `CCN(CC)c1ccc2c(-c3ccccc3C(=O)N3CCN(C(=O)c4ccc(CCSc5c(F)c(F)c(S(N)(=O)=O)c(NC[C@]6(C)CCC[C@]7(C)c8ccc(C(C)C)cc8CC[C@@H]67)c5F)cc4)CC3)c3ccc(=[N+](CC)CC)cc-3oc2c1.[Cl-]`, the IC50 was found to be 380 nM in the data set with A2780; 530 nM in the data set with HT-29; 710 nM in the data set with A549; 410 nM in the data set on MCF7; 460 nM in data set [3]. Besides, the “Ratio IC50” value in data set [1] is reported as 2.22; in [5], 1.21. Also, the concentration for half-maximal inhibition (IC50) at 72 h in data set [2] came out at 1020 nM. The Drug uptake entry in data set [4] is reported as “Active”.
On to `COc1cccc2c1C(=O)c1c(O)c3c(c(O)c1C2=O)C[C@@](O)(C(=O)CO)C[C@@H]3O[C@H]1C[C@H](N)[C@H](O)[C@H](C)O1` [DOXORUBICIN], for which the results for the 50% inhibitory concentration (IC50) (with HT-29; in the data set on A549; in data set [3]) were 86 nM, 23 nM and 99 nM, respectively. Half-maximal inhibition in data set [2] (IC50 at 72 h) was put at 269 nM.
